Source: ChEMBL document CHEMBL3102705, “Design, synthesis and investigation on the structure-activity relationships of N-substituted 2-aminothiazole derivatives as antitubercular agents” (Eur J Med Chem, 2014)
≈ marks a conversion by molar mass, not a printed value.

Experiments:
[1] = tested on: Mycobacterium tuberculosis; experiment: Antitubercular activity against Mycobacterium tuberculosis H37Rv ATCC 27294 assessed as growth inhibition after 16 to 24 hrs by microplate-Alamar Blue assay; assay type: functional
Summary of the method: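 MIC against M. tuberculosis H37Rv (ATCC 27294), actively replicating, by microplate Alamar Blue assay.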

Vero = experiment: Cytotoxicity against African green monkey Vero cells assessed as cell viability after 72 hrs by MTS assay; assay type: cell-based; settings: Chlorocebus sabaeus
Summary of the method: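 Value reported as an IC50 against Vero cells.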

[2] = tested on: Mycobacterium tuberculosis; experiment: Antitubercular activity against recombinant Mycobacterium tuberculosis H37Rv ATCC 27294 expressing Vibrio harveyii luciferase gene with acetamidase promoter assessed as reduction of metabolic recovery after 10 days by low-oxygen recovery assay; assay type: functional; settings: H37Rv ATCC 27294, 240 h
Summary of the method: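 Low oxygen recovery assay on H37Rv (ATCC 27294), used as an in vitro model of nonreplicating persistent M. tuberculosis. Each MIC is a single measurement.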

[3] = tested on: Mycobacterium tuberculosis; experiment: Ratio of MIC for Mycobacterium tuberculosis H37Rv ATCC 27294 expressing Vibrio harveyii luciferase gene with acetamidase promoter by low-oxygen recovery assay to MIC for Mycobacterium tuberculosis H37Rv ATCC 27294 by microplate-Alamar Blue assay; assay type: functional
[4] = Selectivity index, ratio of IC50 for African green monkey Vero cells to MIC for Mycobacterium tuberculosis H37Rv ATCC 27294; assay type: toxicity, cell-based; settings: read-out: Selectivity Index
Summary of the method: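 Selectivity index calculated as the Vero cell cytotoxicity IC50 divided by the MABA MIC against H37Rv. Cytotoxicity was measured on Vero cells.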

| SMILES | MIC [1] [µM] | further results |
| --- | --- | --- |
| Cc1ccc(Nc2nc(-c3ccc(Cl)cc3)cs2)cc1 | > 128 |  |
| Fc1ccc(C(F)(F)F)cc1-c1csc(NC2CCCCC2)n1 | 30.3 (≈ 10.4 µg/mL) |  |
| Cc1ccc(N(C)c2nc(-c3cc(C(F)(F)F)ccc3F)cs2)cc1 | 31.7 (≈ 11.6 µg/mL) | IC50 (Vero): > 128 µM |
| O=[N+]([O-])c1cn2c(n1)OC[C@@H](OCc1ccc(OC(F)(F)F)cc1)C2 [PRETOMANID] | 0.8 (≈ 0.287 µg/mL) |  |
| CC(=O)N1CCN(c2nc(-c3cc(C(F)(F)F)ccc3F)cs2)CC1 | 118 (≈ 44 µg/mL) |  |
| Cc1cc(C)cc(Nc2nc(-c3cc(C(F)(F)F)ccc3F)cs2)c1 | 30.1 (≈ 11 µg/mL) |  |
| NNC(=O)c1ccncc1 [ISONIAZID] | 0.4 (≈ 0.0549 µg/mL) |  |
| CN(C)c1nc(-c2cc(C(F)(F)F)ccc2F)cs1 | > 128 |  |
| Cc1ccc(CNc2nc(-c3cc(C(F)(F)F)ccc3F)cs2)cc1 | > 128 |  |
| COc1ccc(-c2csc(Nc3ccc(C)cc3)n2)cc1 | 13 (≈ 3.85 µg/mL) | MIC [2]: 31.8 µM; Ratio [3]: 2; IC50 (Vero): > 128 µM |
| Cc1ccc(C(=O)Nc2nc(-c3cc(C(F)(F)F)ccc3F)cs2)cc1 | > 128 |  |
| Cc1ccc(Nc2nc(-c3ccc(O)cc3)cs2)cc1 | > 128 |  |
| Fc1ccc(Nc2nc3c(s2)Cc2ccccc2-3)cc1 | > 128 |  |
| Cc1ccc(Nc2nc(-c3cc(C(F)(F)F)ccc3F)cs2)c(Cl)c1 | > 128 |  |
| Fc1ccc(C(F)(F)F)cc1-c1csc(N(Cc2ccccc2)c2cc(Cl)cc(Cl)c2)n1 | > 128 |  |
| COc1ccc(-c2csc(Nc3cc(Cl)cc(Cl)c3)n2)cc1 | 15.6 (≈ 5.48 µg/mL) |  |
| Clc1cc(Cl)cc(Nc2nc(-c3ccccc3)c(-c3ccccc3)s2)c1 | > 128 |  |
| Cc1ccc(Nc2ncc(-c3ccccc3)s2)cc1 | > 128 |  |
| Cc1ccc(Nc2nc(-c3ccccc3Cl)cs2)cc1 | > 128 |  |
| Cc1cccc(Nc2nc(-c3cc(C(F)(F)F)ccc3F)cs2)c1 | 29.8 (≈ 10.5 µg/mL) |  |
| Clc1cc(Cl)cc(Nc2nc(-c3ccccc3)cs2)c1 | 28.6 (≈ 9.19 µg/mL) |  |
| Cc1ccc(Nc2nc(-c3cc(C(F)(F)F)ccc3F)cs2)cc1 | 27.5 (≈ 9.69 µg/mL) | IC50 (Vero): 92.4 µM; selectivity ratio [4]: 3.4 |
| Cc1ccc(Nc2nc(-c3ccc(C)cc3)cs2)cc1 | > 128 |  |

| SMILES | MIC [1] [µM] | further results |
| --- | --- | --- |
| Fc1ccc(C(F)(F)F)cc1-c1csc(Nc2cccc(Cl)c2)n1 | 30.1 (≈ 11.2 µg/mL) |  |
| Cc1ccccc1Nc1nc(-c2cc(C(F)(F)F)ccc2F)cs1 | 35.1 (≈ 12.4 µg/mL) |  |
| Cc1ccc(Nc2nc(-c3ccccc3)cs2)cc1 | 63.8 (≈ 17 µg/mL) |  |
| CO[C@H]1/C=C/O[C@@]2(C)Oc3c(C)c(O)c4c(O)c(c(/C=N/N5CCN(C)CC5)c(O)c4c3C2=O)NC(=O)/C(C)=C\C=C\[C@H](C)[C@H](O)[C@@H](C)[C@@H](O)[C@@H](C)[C@H](OC(C)=O)[C@@H]1C [RIFAMPIN] | 0.1 (≈ 0.0823 µg/mL) |  |
| Cc1ccc(Nc2nc(-c3ccc(C(F)(F)F)cc3)cs2)cc1 | > 128 |  |
| Fc1ccc(C(F)(F)F)cc1-c1csc(Nc2cc(Cl)cc(Cl)c2)n1 | 15 (≈ 6.11 µg/mL) | MIC [2]: 15.2 µM; IC50 (Vero): 50 µM; selectivity ratio [4]: 3.3 |
| Fc1ccc(C(F)(F)F)cc1-c1csc(Nc2ccc(Cl)cc2Cl)n1 | > 128 |  |
| Fc1ccc(Nc2nc(-c3cc(C(F)(F)F)ccc3F)cs2)cc1 | 59.5 (≈ 21.2 µg/mL) |  |
| Fc1ccc(C(F)(F)F)cc1-c1csc(Nc2ccncc2)n1 | > 128 |  |
| Fc1ccc(C(F)(F)F)cc1-c1csc(Nc2ccccc2Cl)n1 | > 128 |  |
| Fc1ccc(C(F)(F)F)cc1-c1csc(N2CCCCC2)n1 | 56.5 (≈ 18.7 µg/mL) |  |
| Cc1ccc(Nc2nc(C)cs2)cc1 | > 128 |  |
| Cc1sc(Nc2cc(Cl)cc(Cl)c2)nc1-c1ccccc1 | 28.9 (≈ 9.69 µg/mL) |  |
| Clc1cc(Cl)cc(Nc2nc(-c3ccccc3)c(Cc3ccccc3)s2)c1 | 20 (≈ 8.23 µg/mL) | IC50 (Vero): 82.7 µM |
| Clc1cc(Cl)cc(Nc2nc3c(s2)CCc2ccccc2-3)c1 | 43.3 (≈ 15 µg/mL) |  |
| Cc1ccc2c(ccn2-c2nc(-c3cc(C(F)(F)F)ccc3F)cs2)c1 | > 128 |  |
| Cc1ccc(Nc2nc(-c3cc(C(F)(F)F)ccc3F)cs2)c(C)c1 | 30.8 (≈ 11.3 µg/mL) |  |
| Fc1ccc(C(F)(F)F)cc1-c1csc(Nc2ccc(Cl)cc2)n1 | 19.2 (≈ 7.16 µg/mL) | MIC [2]: 31.5 µM; Ratio [3]: 2; IC50 (Vero): 46.6 µM; selectivity ratio [4]: 2.4 |
| CN[C@@H]1[C@H](O[C@H]2[C@H](O[C@H]3[C@H](O)[C@@H](O)[C@H](N=C(N)N)[C@@H](O)[C@@H]3N=C(N)N)O[C@@H](C)[C@]2(O)C=O)O[C@@H](CO)[C@H](O)[C@H]1O [STREPTOMYCIN] | 0.3 (≈ 0.174 µg/mL) |  |
| Clc1cc(Cl)cc(Nc2nc3c(s2)Cc2ccccc2-3)c1 | > 128 |  |
| CCN(c1cc(Cl)cc(Cl)c1)c1nc(-c2cc(C(F)(F)F)ccc2F)cs1 | > 128 |  |
| Clc1cc(Cl)cc(Nc2nc3c(s2)-c2ccccc2C3)c1 | > 128 |  |
